Experiments:
[1] = Bioavailability in wild-type FVB/N mouse at 20 mg/kg, ip by LC-MS/MS analysis; format: ADME, organism-based; conditions: in vivo
Mus musculus [2] = test: AUC (0 to infinity) in CYP2D6-humanized transgenic FVB/N mouse at 2 mg/kg, iv by LC-MS/MS analysis; format: ADME, organism-based, Plasma; design: time infinity, dose 2 mg/kg, route intravenous; conditions: in vivo
Mus musculus [3] = test: AUC (0 to infinity) in CYP2D6-humanized transgenic FVB/N mouse at 10 mg/kg, iv by LC-MS/MS analysis; format: ADME, organism-based, Plasma; design: time infinity, dose 10 mg/kg, route intravenous; conditions: in vivo
Mus musculus [4] = test: AUC (0 to infinity) in CYP2D6-humanized transgenic FVB/N mouse at 20 mg/kg, iv by LC-MS/MS analysis; format: ADME, organism-based, Plasma; design: time infinity, dose 20 mg/kg, route intravenous; conditions: in vivo
Mus musculus [5] = test: Dose normalized AUC (0 to infinity) in CYP2D6-humanized transgenic FVB/N mouse at 2 mg/kg, iv by LC-MS/MS analysis; format: ADME, organism-based; design: dose 2 mg/kg, route intravenous; conditions: in vivo
Mus musculus [6] = test: Dose normalized AUC (0 to infinity) in CYP2D6-humanized transgenic FVB/N mouse at 10 mg/kg, iv by LC-MS/MS analysis; format: ADME, organism-based; design: dose 10 mg/kg, route intravenous; conditions: in vivo
Mus musculus [7] = test: Dose normalized AUC (0 to infinity) in CYP2D6-humanized transgenic FVB/N mouse at 20 mg/kg, iv by LC-MS/MS analysis; format: ADME, organism-based; design: dose 20 mg/kg, route intravenous; conditions: in vivo
[8] = Clearance in CYP2D6-humanized transgenic FVB/N mouse at 2 mg/kg, iv by LC-MS/MS analysis; format: ADME, organism-based; design: dose 2 mg/kg, route intravenous; conditions: in vivo
[9] = Clearance in CYP2D6-humanized transgenic FVB/N mouse at 10 mg/kg, iv by LC-MS/MS analysis; format: ADME, organism-based; design: dose 10 mg/kg, route intravenous; conditions: in vivo
[10] = Clearance in CYP2D6-humanized transgenic FVB/N mouse at 20 mg/kg, iv by LC-MS/MS analysis; format: ADME, organism-based; design: dose 20 mg/kg, route intravenous; conditions: in vivo
[11] = Volume of distribution at steady state in CYP2D6-humanized transgenic FVB/N mouse at 2 mg/kg, iv by LC-MS/MS analysis; format: ADME, organism-based; design: dose 2 mg/kg, route intravenous; conditions: in vivo, read-out: Vdss
In short: (§1)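 Male 8-week FVB/N wild-type or CYP2D6-humanized mice (25-30 g) given 5-MeO-DMT oxalate in saline i.v. at 5 µL/g body weight. Serum collected 0-180 min, N = 3 per time point, proteins precipitated with ice-cold acetonitrile containing internal standard, LC-MS/MS. Noncompartmental analysis of composite mean data; t1/2 = 0.693/terminal slope; Vss = CL×AUMC/AUC, CL = dose/AUC0→∞.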

[12] = Volume of distribution at steady state in CYP2D6-humanized transgenic FVB/N mouse at 10 mg/kg, iv by LC-MS/MS analysis; format: ADME, organism-based; design: dose 10 mg/kg, route intravenous; conditions: in vivo, read-out: Vdss; in short: as §1
[13] = Volume of distribution at steady state in CYP2D6-humanized transgenic FVB/N mouse at 20 mg/kg, iv by LC-MS/MS analysis; format: ADME, organism-based; design: dose 20 mg/kg, route intravenous; conditions: in vivo, read-out: Vdss; in short: as §1
[14] = Half life in CYP2D6-humanized transgenic FVB/N mouse at 2 mg/kg, iv by LC-MS/MS analysis; format: ADME, organism-based; design: dose 2 mg/kg, route intravenous; conditions: in vivo
[15] = Half life in CYP2D6-humanized transgenic FVB/N mouse at 10 mg/kg, iv by LC-MS/MS analysis; format: ADME, organism-based; design: dose 10 mg/kg, route intravenous; conditions: in vivo
[16] = Half life in CYP2D6-humanized transgenic FVB/N mouse at 20 mg/kg, iv by LC-MS/MS analysis; format: ADME, organism-based; design: dose 20 mg/kg, route intravenous; conditions: in vivo
Mus musculus [17] = test: AUC (0 to infinity) in CYP2D6-humanized transgenic FVB/N mouse at 2 mg/kg, ip by LC-MS/MS analysis; format: ADME, organism-based, Plasma; design: time infinity, dose 2 mg/kg, route intraperitoneal; conditions: in vivo
Mus musculus [18] = test: AUC (0 to infinity) in CYP2D6-humanized transgenic FVB/N mouse at 10 mg/kg, ip by LC-MS/MS analysis; format: ADME, organism-based, Plasma; design: time infinity, dose 10 mg/kg, route intraperitoneal; conditions: in vivo
Mus musculus [19] = test: AUC (0 to infinity) in CYP2D6-humanized transgenic FVB/N mouse at 20 mg/kg, ip by LC-MS/MS analysis; format: ADME, organism-based, Plasma; design: time infinity, dose 20 mg/kg, route intraperitoneal; conditions: in vivo
Mus musculus [20] = test: Dose normalized AUC (0 to infinity) in CYP2D6-humanized transgenic FVB/N mouse at 2 mg/kg, ip by LC-MS/MS analysis; format: ADME, organism-based; design: dose 2 mg/kg, route intraperitoneal; conditions: in vivo
Mus musculus [21] = test: Dose normalized AUC (0 to infinity) in CYP2D6-humanized transgenic FVB/N mouse at 10 mg/kg, ip by LC-MS/MS analysis; format: ADME, organism-based; design: dose 10 mg/kg, route intraperitoneal; conditions: in vivo
Mus musculus [22] = test: Dose normalized AUC (0 to infinity) in CYP2D6-humanized transgenic FVB/N mouse at 20 mg/kg, ip by LC-MS/MS analysis; format: ADME, organism-based; design: dose 20 mg/kg, route intraperitoneal; conditions: in vivo
[23] = Tmax in CYP2D6-humanized transgenic FVB/N mouse at 2 mg/kg, ip by LC-MS/MS analysis; format: ADME, organism-based; design: dose 2 mg/kg, route intraperitoneal; conditions: in vivo
In short: (§2)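 Male 8-week FVB/N wild-type or CYP2D6-humanized mice given 5-MeO-DMT oxalate in saline i.p. at 10 µL/g body weight. Serum sampled 0-180 min, N = 4 per time point, processed by acetonitrile protein precipitation with internal standard, quantified by LC-MS/MS. Tmax taken as observed from composite mean serum concentration-time data.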

[24] = Tmax in CYP2D6-humanized transgenic FVB/N mouse at 10 mg/kg, ip by LC-MS/MS analysis; format: ADME, organism-based; design: dose 10 mg/kg, route intraperitoneal; conditions: in vivo; in short: as §2
[25] = Tmax in CYP2D6-humanized transgenic FVB/N mouse at 20 mg/kg, ip by LC-MS/MS analysis; format: ADME, organism-based; design: dose 20 mg/kg, route intraperitoneal; conditions: in vivo; in short: as §2
[26] = Cmax in CYP2D6-humanized transgenic FVB/N mouse at 2 mg/kg, ip by LC-MS/MS analysis; format: ADME, organism-based; design: dose 2 mg/kg, route intraperitoneal; conditions: in vivo
[27] = Cmax in CYP2D6-humanized transgenic FVB/N mouse at 10 mg/kg, ip by LC-MS/MS analysis; format: ADME, organism-based; design: dose 10 mg/kg, route intraperitoneal; conditions: in vivo
[28] = Cmax in CYP2D6-humanized transgenic FVB/N mouse at 20 mg/kg, ip by LC-MS/MS analysis; format: ADME, organism-based; design: dose 20 mg/kg, route intraperitoneal; conditions: in vivo
[29] = Bioavailability in CYP2D6-humanized transgenic FVB/N mouse at 2 mg/kg, ip by LC-MS/MS analysis; format: ADME, organism-based; conditions: in vivo
[30] = Bioavailability in CYP2D6-humanized transgenic FVB/N mouse at 10 mg/kg, ip by LC-MS/MS analysis; format: ADME, organism-based; conditions: in vivo
Mus musculus [31] = test: AUC (0 to infinity) in wild-type FVB/N mouse at 20 mg/kg, iv by LC-MS/MS analysis; format: ADME, organism-based, Plasma; design: time infinity, dose 20 mg/kg, route intravenous; conditions: in vivo
[32] = Bioavailability in CYP2D6-humanized transgenic FVB/N mouse at 20 mg/kg, ip by LC-MS/MS analysis; format: ADME, organism-based; conditions: in vivo
[33] = Ratio of drug level in brain to serum in wild-type FVB/N mouse at 10 mg/kg, ip by LC-MS/MS analysis; format: ADME, organism-based; design: dose 10 mg/kg, route intraperitoneal
In short: (§3)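 Mice dosed i.p. with 5-MeO-DMT in saline and killed at 20, 30 or 60 min. Brain homogenized in ice-cold saline and extracted liquid-liquid; serum processed by acetonitrile precipitation. Both quantified by LC-MS/MS (brain range 4.1-3000 nM). Ratio is brain over serum concentration at the same time point.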

[34] = Ratio of drug level in brain to serum in CYP2D6-humanized transgenic FVB/N mouse at 10 mg/kg, ip by LC-MS/MS analysis; format: ADME, organism-based; design: dose 10 mg/kg, route intraperitoneal; in short: as §3
[35] = Ratio of drug level in brain to serum in wild-type FVB/N mouse at 20 mg/kg, ip by LC-MS/MS analysis; format: ADME, organism-based; design: dose 20 mg/kg, route intraperitoneal; in short: as §3
[36] = Ratio of drug level in brain to serum in CYP2D6-humanized transgenic FVB/N mouse at 20 mg/kg, ip by LC-MS/MS analysis; format: ADME, organism-based; design: dose 20 mg/kg, route intraperitoneal; in short: as §3

In the case of COc1ccc2[nH]cc(CCN(C)C)c2c1.O=C(O)C(=O)O, the bioavailability [1] is reported as 71%, the AUC (Mus musculus [2]) is reported as 49.1 µmol·min/L and the AUC (Mus musculus [3]) is reported as 369 µmol·min/L. It also gave an AUC (Mus musculus [4]) of 866 µmol·min/L, an AUC/dose (Mus musculus [5]) of 5.36 kg·min/L and an AUC/dose (Mus musculus [6]) of 8.1 kg·min/L. It also gave an AUC/dose (Mus musculus [7]) of 9.45 kg·min/L, a clearance [8] of 190 mL/min/kg and a clearance [9] of 120 mL/min/kg. The clearance [10] was 110 mL/min/kg, the Vd [11] was 2.55 L/kg and the Vd [12] was 1.68 L/kg. It also gave a Vd [13] of 2.18 L/kg, a half-life [14] of 8.4 min and a half-life [15] of 12 min. It also gave a half-life [16] of 12 min, an AUC (Mus musculus [17]) of 20.9 µmol·min/L and an AUC (Mus musculus [18]) of 225 µmol·min/L. The AUC (Mus musculus [19]) was 569 µmol·min/L, the AUC/dose (Mus musculus [20]) was 2.28 kg·min/L and the AUC/dose (Mus musculus [21]) was 4.92 kg·min/L. The AUC/dose (Mus musculus [22]) was 6.2 kg·min/L, the Tmax [23] was 3 min and the Tmax [24] was 5 min. The Tmax [25] was 5 min, the Cmax [26] was 1.01 µM and the Cmax [27] was 8.93 µM. For the same compound, the Cmax [28] was 18.3 µM, the bioavailability [29] was 42.5% and the bioavailability [30] was 61%. It also gave an AUC (Mus musculus [31]) of 920 µmol·min/L, a bioavailability [32] of 65.6% and a Kp [33] of 1.8. It also gave a Kp [34] of 1.2, a Kp [35] of 2.7 and a Kp [36] of 3.2.

From ChEMBL document CHEMBL3525944, “Nonlinear pharmacokinetics of 5-methoxy-N,N-dimethyltryptamine in mice” (Drug Metab Dispos, 2011)
